Screening results: PubChem, Broad Institute
Only some compounds are listed: those with a hit (about 0.95% of all), similar ones and a draw of the others.
CAL PDZ FP-1: CAL PDZ peptide-binding inhibitors, primary screen, biochemical, fluorescence polarization, Cer-tagged CAL PDZ, HTS; AID 504414, 2011; Golgi-associated PDZ and coiled-coil motif-containing protein (Homo sapiens), Q9HD26; 330,000 compounds, 0.02% hits; purified CAL PDZ, TMR-peptide fluorescence polarization, 1 h; inhibition, % at 20 µM;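 active means highest replicate inhibition of at least 40%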
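Material: tagged CAL PDZ protein CerCALP, purified; buffer or medium: sodium phosphate/NaCl buffer pH 7.4 with TCEP, IgG, Thesit; also added: fluorescent TMR peptide probe; schedule: 1 h incubation at room temperature before polarization reading; technique: fluorescence polarization from S- and P-plane intensities, G-factor corrected; control set: unlabelled peptide and DMSO controls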
CAL PDZ FP-2: untagged CAL PDZ binding inhibitors, primary screen, biochemical, fluorescence polarization, HTS; purified CAL PDZ, TMR-peptide fluorescence polarization, 1 h; inhibition, % at 24.9 µM; Golgi-associated PDZ and coiled-coil motif-containing protein (Homo sapiens), Q9HD26; 300,000 compounds, 0.92% hits;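 active means mean inhibition of at least 30% with at least half of replicates also reaching 30%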
PvdQ inh: P. aeruginosa PvdQ acylase inhibitors, primary screen, biochemical, fluorescence, plate reader and imaging, single point; purified PvdQ acylase; inhibition, % at 10 µM; 340,000 compounds, 0.063% hits; AID 488965, 2010; in the data active means inhibition above about 30%, passing the limit was not always enough
miR-122 sensor: miR-122 Renilla sensor signal increase in Huh7, primary screen, miR-122 inhibitor project, cell-based, single point, plate reader; 340,000 compounds, 0.3% hits; AID 602342, 2012; activation (reporter increase), % at 12.5 µM; Huh7 miR-122 Renilla luciferase sensor, 48 h; neutral wells = 0, positive control = 100;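 active means mean replicate activation score at least 90 and every replicate individually at or above 90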;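 further: higher luciferase means less miR-122 activity so hits act as miR-122 inhibitors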
Large screens that a line does not name were inactive; [ ] = remark or other dose.

COc1ccc(S(=O)(=O)Nc2ccc3c(c2)COC3=O)cc1OC	miR-122 sensor 150
Nc1ccccc1-n1cccc1	CAL PDZ FP-2 31
Cc1cc(C)n(/N=C\c2c(O)ccc3ccccc23)c(=O)c1C(N)=O	CAL PDZ FP-2 50.4
O=C(CNS(=O)(=O)c1ccccc1)OCC(=O)c1cccc([N+](=O)[O-])c1	none
O=C(/C=C/c1ccco1)NC(=S)Nc1ccc(N2CCOCC2)c(Cl)c1	miR-122 sensor 103.9 (no result: CAL PDZ FP-2)
CC1=CC2=NC(=O)/C(=C\c3cccn3CCOc3ccccc3C)C(=N)N2O1	miR-122 sensor 147
COc1ccc(S(=O)(=O)N(C)C[C@@H]2Oc3ccc(NC(=O)Nc4ccc(C(F)(F)F)cc4)cc3C(=O)N([C@@H](C)CO)C[C@@H]2C)cc1	none (no result: CAL PDZ FP-1, CAL PDZ FP-2, PvdQ inh)
O=C(Cc1ccc([N+](=O)[O-])cc1)N1CCN(c2ccc([N+](=O)[O-])cc2)CC1	none (no result: CAL PDZ FP-2)
O=C(NNc1cc(N2CCCC2)nc(N2CCCC2)n1)c1ccc([N+](=O)[O-])cc1	CAL PDZ FP-2 30 (no result: miR-122 sensor)
O=C(O)c1ccc(CNC(=O)c2ccccc2NC(=O)c2ccc([N+](=O)[O-])cc2)cc1	CAL PDZ FP-2 50 (no result: CAL PDZ FP-1, miR-122 sensor)
CN1CCN(c2ccccc2NC(=O)c2ccc(N3CCCC3)c([N+](=O)[O-])c2)CC1	CAL PDZ FP-1 58, CAL PDZ FP-2 43 (no result: miR-122 sensor)
Cn1c(S(=O)(=O)c2ccc([N+](=O)[O-])cc2)nc(Br)c1Br	none (no result: CAL PDZ FP-2)
COc1ccc(NC(=O)NC2(C(=O)N3CCN(C)CC3)CCCCC2)cc1	CAL PDZ FP-2 61
COc1ccc(CNC(=O)[C@H](C)NC(=O)C2CC(=O)N(c3ccc(OC)cc3)C2)cc1 (stereo not given in full)	none
Cc1ccc(S(=O)(=O)NC23CC4CC(CC(C4)C2)C3)cc1	miR-122 sensor 106 (no result: CAL PDZ FP-2)
Cc1c(Cl)c([N+](=O)[O-])nn1Cc1ccc(C(=O)NN)o1	none (no result: CAL PDZ FP-2)
CCOC(=O)N1CCC(N2C(=O)c3ccccc3C2Nc2ccc(S(=O)(=O)N(CC)CC)cc2)CC1 (stereo not given)	CAL PDZ FP-2 67.0 (no result: miR-122 sensor)
O=C(Nc1cccc(-n2cnnn2)c1)c1ccc(OC(F)(F)F)cc1	CAL PDZ FP-2 98
C=CCN(c1ccc(F)cc1)S(=O)(=O)c1cc(C(=O)OCC(=O)N(C)C2CCS(=O)(=O)C2)ccc1Cl (stereo not given)	CAL PDZ FP-2 39.5
Cc1noc(C)c1NC(=O)Nc1cccc2c1O[C@@H](CN(C)Cc1ccc(Cl)c(Cl)c1)[C@@H](C)CN([C@H](C)CO)C2=O	miR-122 sensor 114.1[16.7 µM] (no result: CAL PDZ FP-1, CAL PDZ FP-2, PvdQ inh)
Cc1ccc(SCCNC(=S)Nc2cc(C)ccc2C)cc1	none
CCc1cccc(NS(=O)(=O)c2ccc3c(c2)oc(=O)n3C)c1	none
Cn1cccc1C(C#N)(CC#N)c1cccc(F)c1C#N (stereo not given)	none (no result: miR-122 sensor)
O=C(O)c1ccc(NS(=O)(=O)c2cccc3cccnc23)cc1	none
Cc1c(C(=O)C(=O)NCCCn2ccnc2)c2ccccc2n1C	CAL PDZ FP-2 36 (no result: miR-122 sensor)
N#CC(c1ccc(Cl)nn1)c1ccccc1Cl (stereo not given)	PvdQ inh 108.2
O=C(COc1ccc(-n2cnnn2)cc1)NC(=O)NCc1ccccc1	CAL PDZ FP-2 50.0
CCOC(=O)C1(Cc2ccccc2)CCCN(C(=O)c2ccc(-n3ccnc3)cc2)C1 (stereo not given)	CAL PDZ FP-2 38
O=C(Cc1ccccc1)Nc1cccc([N+](=O)[O-])c1	none (no result: miR-122 sensor)
Cc1ccc(S(=O)(=O)N(C)C[C@H]2Oc3ccc(NC(=O)C4CC4)cc3C(=O)N([C@@H](C)CO)C[C@H]2C)cc1	none (no result: CAL PDZ FP-1, CAL PDZ FP-2, PvdQ inh)
CN(C)/C=C1\C=C2C(=O)c3ccccc3N2C1=O	CAL PDZ FP-2 56
Cn1c(C(=O)N2CCN(c3ccccn3)CC2)cc2ccccc21	none
COc1ccc(Cc2nc3ccc(C(=O)N(C)CCO)cc3o2)cc1	none
COc1ccc2c(=O)c3c(=O)n(Cc4ccco4)c(-c4ccco4)nc3oc2c1	none
O=C1C=CC(=Nc2ccc3c(c2)C(=O)c2ccccc2-3)O1	none (no result: CAL PDZ FP-2)
CCc1cccc(NS(=O)(=O)c2ccc3c(c2)n(C)c(=O)n3C)c1	miR-122 sensor 117
CSc1nc(Cl)cc(=O)[nH]1	none (no result: miR-122 sensor)
CCC(=NCCc1ccccc1)C1=C(O)CCC1=O	CAL PDZ FP-2 64
CC1CN(C(=S)Nc2ccccc2)N(c2ccccc2)C1 (stereo not given)	CAL PDZ FP-2 67.1 (no result: miR-122 sensor)
O=C(NCCc1ccccc1)c1ccc(NC(=O)C2CC2)cc1	CAL PDZ FP-2 59
CC(C)(O)CN(C(=O)C(c1ccccc1)c1ccccc1)C1CCCCC1	CAL PDZ FP-2 31 (no result: miR-122 sensor)
Cc1ccc(C(C)C)c(OCCn2ccnc2C)c1	none
COc1ccccc1N=Nc1c(C)[nH]n(-c2ccccc2)c1=O	none
Cc1cccc(C(=O)Nc2ccn(C)n2)c1	CAL PDZ FP-2 55 (no result: miR-122 sensor)
O=C(Cc1ccc(F)cc1)NC1CCCCCC1	none
C=CCCC(=O)Nc1nc(C)c(-c2csc(Nc3cc(OC)ccc3OC)n2)s1	none
Cc1[nH]c2ccccc2c1C(=O)C(=O)NCCCn1ccnc1	none (no result: miR-122 sensor)
Cc1cccc2c(=O)cc(C)n(Cc3ccccc3)c12	PvdQ inh 35 (no result: miR-122 sensor)
CCOc1ccc(S(=O)(=O)NCCN2CCOCC2)c2ccccc12	miR-122 sensor 108
O=C(NCC(c1ccco1)N1CCN(c2ccccc2)CC1)c1ccco1 (stereo not given)	none
O=C(Cc1ccc(Br)cc1)OCC(=O)c1ccc[nH]1	CAL PDZ FP-2 44
CC(C)NC(=O)NC(=O)CSc1ccc(S(=O)(=O)N2CCOCC2)cn1	none
COc1cc(C(=O)NCCC(=O)NC2CCCCC2)cc(OC)c1OC	none
COc1ccc(S(=O)(=O)N2CCCCC2)cc1NC(=O)CN1CCN(C(C)=O)CC1	none
COCC(=O)N1CCCCN2[C@@H](CO)[C@@H](c3ccc(C#Cc4cccnc4)cc3)[C@@H]2C1	none (no result: CAL PDZ FP-1, CAL PDZ FP-2, PvdQ inh)
CCOC(=O)c1cc(S(=O)(=O)NC2CCCCC2)cn1C	miR-122 sensor inconclusive
Cc1cc(C(=O)N2CCCC(N3CCN(c4ccccc4C)CC3)C2)n(C)n1 (stereo not given)	CAL PDZ FP-2 31
CC(=O)c1ccc(S(=O)(=O)Nc2ccc(Cl)c(S(=O)(=O)N3CCCC3)c2)cc1	CAL PDZ FP-2 63 (no result: miR-122 sensor)
O=C1CSC(=S)N1Nc1ccccc1	CAL PDZ FP-2 52.6
COc1ccc(Cn2c(-c3ccco3)nc3oc4cc(OC)ccc4c(=O)c3c2=O)cc1	CAL PDZ FP-2 37.7
O=C(CCN1C(=O)C2CC=CCC2C1=O)NC1CCCCC1 (stereo not given)	none
Cc1ccc(CNC(=O)COC(=O)c2ccc(Br)o2)cc1	none (no result: miR-122 sensor)
COCC1CCN(Cc2c(C(=O)N3CCOCC3)nc3c(C)cccn23)C1 (stereo not given)	none (no result: CAL PDZ FP-1, CAL PDZ FP-2, PvdQ inh)
O=C(COc1ccccc1)NCC(c1ccco1)N1CCN(c2ccc(F)cc2)CC1 (stereo not given)	none (no result: miR-122 sensor)
Cn1c(=O)n(C)c2cc(NS(=O)(=O)c3ccc(C(C)(C)C)cc3)ccc21	miR-122 sensor 107
